Source: publication PMC8404201 (Journal of Medicinal Chemistry, 2021)
Entries after “also recorded” stand apart in the source; their conditions may differ.

How the values were obtained:
[1] = Pilot mouse pharmacokinetic study; assay type: in vivo, BALB/c mice; settings: mice; for gross toxicity after single IV dose: single low-dose 10 mg/kg IV
[2] = Tolerability of repeated daily IP injection in mice; assay type: in vivo; settings: 10 sequential daily IP injections, 10 mg/kg (34 in 100% DMSO)
How it was run: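 Mice got 10 sequential daily IP injections of test compound dissolved in 100% DMSO. They were monitored for clinical adverse signs.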

CN(C)c1ccc2cc(-c3cc(Cl)cc(Cl)c3)c(N)nc2c1 [Compound 27, 3-[3,5-Dichlorophenyl]-N^7,N^7-dimethylquinoline-2,7-diamine]
gross toxicity after single IV dose [1]: no gross toxicity
tolerability / adverse events after repeated daily IP injection [2]: not observed; also recorded: tolerable

CN(C)c1ccc2cc(-c3cn(C)c4ccccc34)c(N)nc2c1 [Compound 34, 3-[3-(N-Methylindolyl)-N^7,N^7-dimethyl]-2,7-quinolinediamine]
apparent oral bioavailability (F) ([1]; PO vs IV, 10 mg/kg): < 20%
gross toxicity after single IV dose [1]: no gross toxicity
tolerability / adverse events after repeated daily IP injection [2]: toxic
